Measurements: ChEMBL document CHEMBL4004830 (J Med Chem, 2017)
One block for each molecule: values may come before it. Activity calls are given as the source filed them. The calls are words filed in the database; no cut-off is given here.

Legend:
[1] = molecular target: Dual specificity tyrosine-phosphorylation-regulated kinase 1B (Homo sapiens) (UniProt Q9Y463); test: Inhibition of DYRK1B (unknown origin) assessed as residual activity at 10 uM
[2] = molecular target: Cyclin-dependent kinase 1/cyclin B1 (Homo sapiens) (UniProt P06493+P14635); test: (§1) Inhibition of CDK1/cyclin B (unknown origin) in presence of [gamma-33P]-ATP […]; type: protein-complex assay
[3] = molecular target: Cyclin-dependent kinase 7/ cyclin H (Homo sapiens) (UniProt P51946+P50613); test: (§2) Inhibition of CDK7/cyclin H (unknown origin) in presence of [gamma-33P]-ATP […]; type: protein-complex assay
MDA-MB-453 = test: Growth inhibition of human MDA-MB-453 cells after 72 hrs by MTT assay; type: functional; conditions: MDA-MB-453, 72 h
How it was run: (§3)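 72 h antiproliferation assay, resazurin read-out for MV4-11 and MTT read-out for MDA-MB-453; values from at least two replicates.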

MV4-11 [4] = test: Growth inhibition of human MV4-11 cells after 72 hrs by resazurin assay; type: functional; conditions: MV4-11, 72 h; how it was run: as §3
[5] = molecular target: Dual specificity tyrosine-phosphorylation-regulated kinase 1A (Rattus norvegicus) (UniProt Q63470); test: Inhibition of recombinant rat N-terminal GST-tagged DYRK1A (1 to 499 amino acid residues) expressed in Escherichia coli assessed as residual activity at 10 uM
[6] = molecular target: Homeodomain-interacting protein kinase 2 (Homo sapiens) (UniProt Q9H2X6); test: Inhibition of recombinant human N-terminal His6-tagged HIPK2 (165 to 564 amino acid residues) expressed in baculovirus infected Sf21 insect cells assessed as residual activity at 10 uM
[7] = molecular target: Death-associated protein kinase 1 (Homo sapiens) (UniProt P53355); test: Inhibition of recombinant human N-terminal GST-tagged DAPK1 (1 to 296 amino acid residues) expressed in baculovirus infected Sf21 cells assessed as residual activity at 10 uM; values are per cent of control
MV4-11 [8] = test: Cell cycle arrest in human MV4-11 cells assessed as accumulation at sub-G1 phase at 0.20 uM after 24 hrs by propidium iodide staining based flow cytometry (reference value: 1.99%); type: functional
MV4-11 [9] = test: Cell cycle arrest in human MV4-11 cells assessed as accumulation at G1 phase at 0.40 uM after 24 hrs by propidium iodide staining based flow cytometry (reference value: 61.01%); type: functional
[10] = molecular target: Dual specificity tyrosine-phosphorylation-regulated kinase 1B (Homo sapiens) (UniProt Q9Y463); test: Inhibition of DYRK1B (unknown origin) assessed as residual activity at 10 uM; values are per cent of control
MV4-11 [11] = test: Cell cycle arrest in human MV4-11 cells assessed as accumulation at G2/M phase at 0.04 uM after 24 hrs by propidium iodide staining based flow cytometry (reference value: 17.94%); type: functional
[12] = molecular target: MAP kinase-interacting serine/threonine-protein kinase 2 (Homo sapiens) (UniProt Q9HBH9); test: Inhibition of recombinant full-length human N-terminal His6-tagged Mnk2 expressed in baculovirus infected Sf21 insect cells assessed as residual activity at 10 uM; values are per cent of control
[13] = molecular target: Serine/threonine-protein kinase pim-1 (Homo sapiens) (UniProt P11309); test: Inhibition of recombinant full-length human N-terminal GST-tagged Pim-1 expressed in Escherichia coli assessed as residual activity at 10 uM; values are per cent of control
[14] = molecular target: Cyclin-dependent kinase 1/cyclin B1 (Homo sapiens, UniProt P06493); test: as §1; type: protein-complex assay; conditions: read-out: Ki(app)
MV4-11 [15] = test: Cell cycle arrest in human MV4-11 cells assessed as accumulation at sub-G1 phase at 0.40 uM after 24 hrs by propidium iodide staining based flow cytometry (reference value: 1.99%); type: functional
CDK2/Cyclin A2 = CDK2/Cyclin A2 (Homo sapiens, UniProt P24941); test: Inhibition of CDK2/cyclin A (unknown origin) in presence of [gamma-33P]-ATP […]; type: protein-complex assay; conditions: read-out: Ki(app)
[16] = molecular target: Cyclin-dependent kinase 7/ cyclin H (Homo sapiens, UniProt P50613); test: as §2; type: protein-complex assay; conditions: read-out: Ki(app)
MV4-11 [17] = test: Cell cycle arrest in human MV4-11 cells assessed as accumulation at S phase at 0.20 uM after 24 hrs by propidium iodide staining based flow cytometry (reference value: 19.07%); type: functional
[18] = molecular target: Vascular endothelial growth factor receptor 3 (Homo sapiens) (UniProt P35916); test: Inhibition of recombinant human N-terminal GST-tagged Flt4 (800 to end amino acid residues) expressed in baculovirus infected Sf21 insect cells assessed as residual activity at 10 uM; values are per cent of control
[19] = molecular target: Receptor-type tyrosine-protein kinase FLT3 (Homo sapiens) (UniProt P36888); test: Inhibition of recombinant human N-terminal GST-tagged Flt3 (564 to end amino acid residues) expressed in baculovirus infected Sf21 insect cells assessed as residual activity at 10 uM; values are per cent of control
MV4-11 [20] = test: Cell cycle arrest in human MV4-11 cells assessed as accumulation at sub-G1 phase at 0.04 uM after 24 hrs by propidium iodide staining based flow cytometry (reference value: 1.99%); type: functional
MV4-11 [21] = test: Cell cycle arrest in human MV4-11 cells assessed as accumulation at G1 phase at 0.04 uM after 24 hrs by propidium iodide staining based flow cytometry (reference value: 61.01%); type: functional
[22] = molecular target: Fibroblast growth factor receptor 1 (Homo sapiens) (UniProt P11362); test: Inhibition of recombinant human N-terminal GST-tagged FGFR1 (456 to 765 amino acid residues) expressed in baculovirus infected Sf21 insect cells assessed as residual activity at 10 uM; values are per cent of control
MV4-11 [23] = test: Cell cycle arrest in human MV4-11 cells assessed as accumulation at S phase at 0.40 uM after 24 hrs by propidium iodide staining based flow cytometry (reference value: 19.07%); type: functional
MV4-11 [24] = test: Cell cycle arrest in human MV4-11 cells assessed as accumulation at S phase at 0.04 uM after 24 hrs by propidium iodide staining based flow cytometry (reference value: 19.07%); type: functional
MV4-11 [25] = test: Cell cycle arrest in human MV4-11 cells assessed as accumulation at G2/M phase at 0.40 uM after 24 hrs by propidium iodide staining based flow cytometry (reference value: 17.94%); type: functional
[26] = molecular target: Dual specificity tyrosine-phosphorylation-regulated kinase 1A (Rattus norvegicus) (UniProt Q63470); test: Inhibition of recombinant rat N-terminal GST-tagged DYRK1A (1 to 499 amino acid residues) expressed in Escherichia coli assessed as residual activity at 10 uM; values are per cent of control
MV4-11 [27] = test: Cell cycle arrest in human MV4-11 cells assessed as accumulation at G1 phase at 0.20 uM after 24 hrs by propidium iodide staining based flow cytometry (reference value: 61.01%); type: functional
MV4-11 [28] = test: Cell cycle arrest in human MV4-11 cells assessed as accumulation at G2/M phase at 0.20 uM after 24 hrs by propidium iodide staining based flow cytometry (reference value: 17.94%); type: functional
Homo sapiens = organism: Homo sapiens; test: Inhibition of SGK (unknown origin) assessed as residual activity at 10 uM; values are per cent of control
MV4-11 [29] = test: Cell cycle arrest in human MV4-11 cells assessed as accumulation at G1 phase after 24 hrs by propidium iodide staining based flow cytometry; type: functional
[30] = molecular target: Homeodomain-interacting protein kinase 2 (Homo sapiens) (UniProt Q9H2X6); test: Inhibition of recombinant human N-terminal His6-tagged HIPK2 (165 to 564 amino acid residues) expressed in baculovirus infected Sf21 insect cells assessed as residual activity at 10 uM; values are per cent of control

Chain of Dual specificity tyrosine-phosphorylation-regulated kinase 1B (Homo sapiens) (Q9Y463 whole entry, looked up): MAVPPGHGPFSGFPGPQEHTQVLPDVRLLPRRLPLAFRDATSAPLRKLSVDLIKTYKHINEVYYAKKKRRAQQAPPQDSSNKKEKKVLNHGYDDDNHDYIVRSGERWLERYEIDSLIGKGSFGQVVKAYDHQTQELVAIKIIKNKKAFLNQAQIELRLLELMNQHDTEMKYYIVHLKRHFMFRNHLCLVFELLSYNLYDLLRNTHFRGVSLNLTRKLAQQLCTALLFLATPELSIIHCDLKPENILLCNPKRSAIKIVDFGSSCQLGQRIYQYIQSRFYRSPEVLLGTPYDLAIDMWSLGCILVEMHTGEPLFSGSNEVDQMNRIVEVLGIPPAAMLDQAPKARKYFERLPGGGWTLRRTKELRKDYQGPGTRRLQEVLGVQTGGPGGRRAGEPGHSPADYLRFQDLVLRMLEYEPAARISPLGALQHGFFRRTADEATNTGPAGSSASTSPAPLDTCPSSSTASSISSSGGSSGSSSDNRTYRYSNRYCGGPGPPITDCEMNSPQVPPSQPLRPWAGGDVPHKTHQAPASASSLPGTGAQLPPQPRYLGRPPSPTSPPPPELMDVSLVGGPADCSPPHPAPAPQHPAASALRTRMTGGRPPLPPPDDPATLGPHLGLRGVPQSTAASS
Chain of Homeodomain-interacting protein kinase 2 (Homo sapiens) (Q9H2X6 whole entry, looked up, the tested form may be a part): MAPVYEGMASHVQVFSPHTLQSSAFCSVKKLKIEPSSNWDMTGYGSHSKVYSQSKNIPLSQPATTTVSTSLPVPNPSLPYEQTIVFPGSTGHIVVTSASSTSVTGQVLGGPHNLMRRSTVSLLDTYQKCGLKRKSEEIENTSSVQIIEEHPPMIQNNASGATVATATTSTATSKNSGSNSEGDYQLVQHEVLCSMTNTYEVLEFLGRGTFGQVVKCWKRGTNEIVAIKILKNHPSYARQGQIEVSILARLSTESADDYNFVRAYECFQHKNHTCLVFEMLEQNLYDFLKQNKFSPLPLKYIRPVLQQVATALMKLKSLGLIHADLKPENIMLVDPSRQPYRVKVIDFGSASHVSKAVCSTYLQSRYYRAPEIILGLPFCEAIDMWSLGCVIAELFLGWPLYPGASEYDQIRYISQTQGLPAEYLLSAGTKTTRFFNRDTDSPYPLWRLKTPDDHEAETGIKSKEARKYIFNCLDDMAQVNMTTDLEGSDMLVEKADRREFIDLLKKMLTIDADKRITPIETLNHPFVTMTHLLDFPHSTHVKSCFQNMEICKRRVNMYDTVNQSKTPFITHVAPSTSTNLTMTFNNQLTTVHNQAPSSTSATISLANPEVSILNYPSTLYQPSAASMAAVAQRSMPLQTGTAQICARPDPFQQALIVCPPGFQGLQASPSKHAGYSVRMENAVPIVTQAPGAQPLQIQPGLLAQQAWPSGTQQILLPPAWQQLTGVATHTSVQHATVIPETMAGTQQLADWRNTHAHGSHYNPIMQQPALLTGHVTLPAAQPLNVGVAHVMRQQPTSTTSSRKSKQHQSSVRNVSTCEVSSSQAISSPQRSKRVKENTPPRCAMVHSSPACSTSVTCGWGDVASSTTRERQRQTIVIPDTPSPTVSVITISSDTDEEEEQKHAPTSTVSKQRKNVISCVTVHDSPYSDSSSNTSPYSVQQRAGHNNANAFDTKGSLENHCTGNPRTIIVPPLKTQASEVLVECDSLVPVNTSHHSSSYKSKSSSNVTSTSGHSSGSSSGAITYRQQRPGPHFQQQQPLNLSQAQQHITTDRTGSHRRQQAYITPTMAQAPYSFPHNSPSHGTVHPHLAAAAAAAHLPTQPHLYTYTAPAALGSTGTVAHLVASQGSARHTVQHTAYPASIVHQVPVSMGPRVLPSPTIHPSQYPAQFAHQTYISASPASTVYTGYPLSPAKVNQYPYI
Chain of Receptor-type tyrosine-protein kinase FLT3 (Homo sapiens) (P36888 whole entry): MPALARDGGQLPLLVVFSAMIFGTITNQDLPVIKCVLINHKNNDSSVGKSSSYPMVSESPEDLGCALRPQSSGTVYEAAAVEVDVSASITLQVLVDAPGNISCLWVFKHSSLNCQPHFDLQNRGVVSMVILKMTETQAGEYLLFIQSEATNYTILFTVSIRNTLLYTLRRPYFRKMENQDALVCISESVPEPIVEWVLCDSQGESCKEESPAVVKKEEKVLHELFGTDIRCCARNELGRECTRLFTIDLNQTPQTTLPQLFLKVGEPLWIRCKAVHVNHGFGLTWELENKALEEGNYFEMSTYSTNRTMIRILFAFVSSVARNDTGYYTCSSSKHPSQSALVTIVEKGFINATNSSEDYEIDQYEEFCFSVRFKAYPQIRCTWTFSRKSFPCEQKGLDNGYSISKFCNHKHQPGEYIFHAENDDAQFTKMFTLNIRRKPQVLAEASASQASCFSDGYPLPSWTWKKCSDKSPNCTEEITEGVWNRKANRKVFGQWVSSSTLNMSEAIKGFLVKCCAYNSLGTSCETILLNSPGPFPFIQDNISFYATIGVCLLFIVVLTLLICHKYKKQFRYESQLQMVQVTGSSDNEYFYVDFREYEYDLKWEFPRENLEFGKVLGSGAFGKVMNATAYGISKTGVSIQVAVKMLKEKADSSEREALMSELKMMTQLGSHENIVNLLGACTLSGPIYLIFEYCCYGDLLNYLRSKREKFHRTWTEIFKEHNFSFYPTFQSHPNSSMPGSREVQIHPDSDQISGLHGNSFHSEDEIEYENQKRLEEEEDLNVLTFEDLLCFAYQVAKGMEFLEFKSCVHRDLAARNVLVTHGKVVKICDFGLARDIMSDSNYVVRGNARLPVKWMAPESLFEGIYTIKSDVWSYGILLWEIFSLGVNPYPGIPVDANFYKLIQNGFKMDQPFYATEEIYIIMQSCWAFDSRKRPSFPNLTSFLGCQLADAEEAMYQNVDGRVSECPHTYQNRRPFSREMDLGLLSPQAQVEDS
Chain of Serine/threonine-protein kinase pim-1 (Homo sapiens) (P11309 whole entry, looked up): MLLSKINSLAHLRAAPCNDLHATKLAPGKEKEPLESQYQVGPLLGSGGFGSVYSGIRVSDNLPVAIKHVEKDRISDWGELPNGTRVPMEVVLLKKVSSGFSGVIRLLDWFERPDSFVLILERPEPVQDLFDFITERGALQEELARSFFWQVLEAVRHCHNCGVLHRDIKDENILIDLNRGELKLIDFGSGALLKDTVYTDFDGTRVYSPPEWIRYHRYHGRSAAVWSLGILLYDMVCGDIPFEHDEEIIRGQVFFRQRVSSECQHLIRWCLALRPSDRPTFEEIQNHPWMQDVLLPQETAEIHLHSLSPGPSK
Chain of Death-associated protein kinase 1 (Homo sapiens) (P53355 whole entry, looked up, the tested form may be a part): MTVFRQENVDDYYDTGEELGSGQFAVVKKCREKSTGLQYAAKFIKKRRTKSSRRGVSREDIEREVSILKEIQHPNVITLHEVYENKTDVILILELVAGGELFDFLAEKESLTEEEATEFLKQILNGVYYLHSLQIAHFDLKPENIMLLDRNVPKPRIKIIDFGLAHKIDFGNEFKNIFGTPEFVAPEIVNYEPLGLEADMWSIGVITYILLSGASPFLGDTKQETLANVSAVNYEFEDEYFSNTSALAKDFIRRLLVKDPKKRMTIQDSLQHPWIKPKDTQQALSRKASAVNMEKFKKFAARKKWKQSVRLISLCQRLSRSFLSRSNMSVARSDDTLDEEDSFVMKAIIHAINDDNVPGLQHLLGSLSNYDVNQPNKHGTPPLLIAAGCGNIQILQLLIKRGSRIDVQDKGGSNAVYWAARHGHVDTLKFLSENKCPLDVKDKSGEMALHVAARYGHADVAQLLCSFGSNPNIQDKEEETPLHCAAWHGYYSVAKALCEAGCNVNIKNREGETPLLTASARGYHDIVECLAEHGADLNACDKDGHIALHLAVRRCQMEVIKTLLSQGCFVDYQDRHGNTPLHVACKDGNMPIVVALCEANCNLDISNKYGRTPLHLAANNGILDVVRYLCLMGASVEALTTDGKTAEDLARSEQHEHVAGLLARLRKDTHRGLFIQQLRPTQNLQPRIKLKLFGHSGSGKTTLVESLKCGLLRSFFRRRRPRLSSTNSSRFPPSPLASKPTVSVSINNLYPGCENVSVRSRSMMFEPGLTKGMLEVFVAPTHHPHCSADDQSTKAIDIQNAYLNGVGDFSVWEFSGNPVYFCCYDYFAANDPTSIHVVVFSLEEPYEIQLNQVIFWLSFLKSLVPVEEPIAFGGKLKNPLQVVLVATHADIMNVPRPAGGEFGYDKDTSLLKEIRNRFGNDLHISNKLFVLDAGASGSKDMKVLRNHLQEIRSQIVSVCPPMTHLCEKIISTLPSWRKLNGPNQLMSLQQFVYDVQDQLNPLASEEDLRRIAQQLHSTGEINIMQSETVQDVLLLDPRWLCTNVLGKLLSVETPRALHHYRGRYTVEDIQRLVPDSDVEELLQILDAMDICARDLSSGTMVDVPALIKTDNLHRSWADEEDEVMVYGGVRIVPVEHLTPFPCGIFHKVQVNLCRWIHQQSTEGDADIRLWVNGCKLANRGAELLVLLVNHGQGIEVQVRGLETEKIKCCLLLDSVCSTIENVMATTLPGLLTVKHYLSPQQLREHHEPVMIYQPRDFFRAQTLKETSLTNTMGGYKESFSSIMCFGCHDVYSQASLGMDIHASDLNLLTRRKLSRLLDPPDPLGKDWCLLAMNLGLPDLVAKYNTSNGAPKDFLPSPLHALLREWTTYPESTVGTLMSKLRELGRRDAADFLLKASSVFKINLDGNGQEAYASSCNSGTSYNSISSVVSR
Chain of MAP kinase-interacting serine/threonine-protein kinase 2 (Homo sapiens) (Q9HBH9 whole entry, looked up): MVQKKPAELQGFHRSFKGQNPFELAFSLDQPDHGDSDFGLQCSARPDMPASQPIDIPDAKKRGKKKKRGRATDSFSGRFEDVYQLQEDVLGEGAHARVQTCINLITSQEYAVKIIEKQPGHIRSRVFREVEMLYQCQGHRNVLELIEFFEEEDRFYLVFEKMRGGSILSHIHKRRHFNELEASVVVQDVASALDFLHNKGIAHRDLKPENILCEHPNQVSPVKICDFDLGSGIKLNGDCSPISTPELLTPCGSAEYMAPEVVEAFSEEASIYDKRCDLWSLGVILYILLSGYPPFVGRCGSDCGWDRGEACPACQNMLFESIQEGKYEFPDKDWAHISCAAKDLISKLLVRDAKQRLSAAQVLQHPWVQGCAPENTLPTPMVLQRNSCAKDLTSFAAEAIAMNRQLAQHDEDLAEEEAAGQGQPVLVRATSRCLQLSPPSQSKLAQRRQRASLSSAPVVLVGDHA

inhibition [1]: Active
Ki(app) [2]: inactive
Ki(app) [3]: inactive
GI50 (MDA-MB-453): 356 nM
GI50 (MV4-11 [4]): 454 nM
inhibition [5]: Active
inhibition [6]: Active
Structure (SMILES): Cc1nc(NC2CCCC2)sc1-c1nc(Nc2ccc(N3CCC(N(C)C)CC3)cn2)ncc1F

residual activity [10]: < 10%
residual activity [12]: < 10%
residual activity [13]: < 10%
Ki [14]: > 5000 nM
Ki (CDK2/Cyclin A2): > 5000 nM
Ki [16]: 1110 nM
GI50 (MDA-MB-453): 70 nM
residual activity [18]: < 10%
residual activity [19]: < 10%
GI50 (MV4-11 [4]): 23 nM
residual activity [22]: < 10%
residual activity [26]: < 10%
residual activity (Homo sapiens): < 10%
residual activity [30]: < 10%
Structure (SMILES): Cc1nc(NC2CCCC2)sc1-c1ccnc(Nc2ccc(N3CCNCC3)cn2)n1
residual activity [7]: < 10%
Activity (MV4-11 [8]): 4.23%
Activity (MV4-11 [9]): 85 - 85.24%
Activity (MV4-11 [11]): 12.73%
Activity (MV4-11 [15]): 4.01%
Activity (MV4-11 [17]): 13.52%
Activity (MV4-11 [20]): 6.3%
Activity (MV4-11 [21]): 64.05%
Activity (MV4-11 [23]): 5.9%
Activity (MV4-11 [24]): 17.01%
Activity (MV4-11 [25]): 4.7%
Activity (MV4-11 [27]): 72.09%
Activity (MV4-11 [28]): 9.96%
Activity (MV4-11 [29]): Dose-dependent effect
